Data on 7 compounds can be found in ChEMBL document CHEMBL1123278, “Synthesis and dopaminergic activity of trans-6-methyl-7a,8,9,10,11,11a-hexahydro-7H-pyrrolo[3,2,1-gh]- 4,7-phenanthroline and trans-1,2,3,4,4a,5,6,10b-octahydro-4,7-phenanthroline derivatives” (J Med Chem, 1986).

In data set [1] the test system is Rattus norvegicus. As to the kind of experiment: Compound at the 4.56 mg/kg dose levels was evaluated for its ability to lower serum prolactin levels 3h after intraperitoneal administration. Also noted: dose 4.56 mg/kg. It counts as functional, organism-based. Put shortly:
(§1)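 Time course in reserpine-pretreated male Wistar rats (250–300 g), given reserpine 2.5 mg/rat ip 18 h before dosing. The drug was given ip in distilled water (1 mL/kg), and rats were killed 1, 3 or 6 h later, with saline controls at each time. Serum prolactin was measured by duplicate NIADDK RIA (ng RP3/mL) and reported as % inhibition versus controls, mean ± standard error, 6–10 rats/group.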

Data set [2] has as its system Rattus norvegicus. Description: Compound was tested for inhibiting prolactin release at the 4.56 mg/kg dose levels 3h after ip administration. It is filed as functional. As to conditions: route intraperitoneal. Put shortly: as §1
Data set [3] concerns Rattus norvegicus. Description: Compound was tested for inhibiting prolactin release at the 4.56 mg/kg dose levels 1 hr after ip administration. It is filed as functional. Conditions: route intraperitoneal. An outline of the steps:
as §1

For data set [4], the system named is Rattus norvegicus. Description: Dopaminergic activity, ability to lower serum prolactin levels after intraperitoneal administration of compound (0.456 mg/kg). It is filed as functional, organism-based. An outline of the steps:
(§2)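 Adult male Wistar rats (250–300 g) were caged singly with food and water ad libitum. Each rat got reserpine pretreatment, 2.5 mg/rat ip (2.5 mg/mL), 18 h before the drug. Drugs were dissolved in distilled water at 1 mL/kg ip; saline controls were run. Serum (100 µL, duplicate) was assayed by NIADDK prolactin RIA, expressed as ng RP3/mL. Results were given as % inhibition versus controls, mean ± standard error, 5–10 rats/group.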

Data set [5] can be described thus: Compound was evaluated for its acute toxicity in rat. It counts as organism-based. As to conditions: in vivo. An outline of the steps: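 Male Wistar rats (200–250 g), 50 per substance, given single ip doses at five dose levels with 10 rats per dose. Deaths were followed for up to 14 days. LD50 was estimated by the Weil method, with 95% confidence limits.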
Data set [6] has as its system Rattus norvegicus. As to the kind of experiment: Compound at the 4.56 mg/kg dose levels was evaluated for its ability to lower serum prolactin levels 6 hr after intraperitoneal administration. It counts as functional, organism-based. Also noted: dose 4.56 mg/kg. An outline of the steps:
as §1

For data set [7], the system named is Rattus norvegicus. As to the kind of experiment: Compound was tested for inhibiting prolactin release at the 4.56 mg/kg dose levels 6 hr after ip administration. It counts as functional. As to conditions: route intraperitoneal. An outline of the steps:
as §1

The test system of data set [8] is Rattus norvegicus. As to the kind of experiment: Compound was tested for inhibiting prolactin release at the 0.0456 mg/kg dose levels. It is filed as functional. Put shortly: as §2
Data set [9] has as its system Rattus norvegicus. As to the kind of experiment: Dopaminergic activity, ability to lower serum prolactin levels after intraperitoneal administration of compound (0.0456 mg/k). It counts as functional, organism-based. Put shortly: as §2
Data set [10] deals with Rattus norvegicus. Description: Dopaminergic activity, ability to lower serum prolactin levels 1 hr after intraperitoneal administration of compound (4.56 mg/kg). It is filed as functional, organism-based. Put shortly: as §1
In data set [11] the test system is Rattus norvegicus. Description: Compound was tested for inhibiting prolactin release at the 0.456 mg/kg dose levels. It is filed as functional. Put shortly:
as §2

In data set [12] the test system is Rattus norvegicus. Description: Compound was tested for inhibiting prolactin release at the 50.0 mg/kg dose levels. It counts as functional. An outline of the steps: as §2
Data set [13] has as its system Rattus norvegicus. As to the kind of experiment: Dopaminergic activity, ability to lower serum prolactin levels after intraperitoneal administration of compound (50.0 mg/kg). It is filed as functional, organism-based. Put shortly: as §2
The test system of data set [14] is Rattus norvegicus. As to the kind of experiment: Dopaminergic activity, ability to lower serum prolactin levels after intraperitoneal administration of compound (0.833 mg/kg). It counts as functional, organism-based. An outline of the steps: as §2
Data set [15] relates to Rattus norvegicus. As to the kind of experiment: Compound was tested for inhibiting prolactin release at the 4.165 mg/kg dose levels. It is filed as functional. Put shortly:
as §2

Data set [16] has as its system Rattus norvegicus. Description: Compound was tested for inhibiting prolactin release at 0.833 mg/kg dose levels. It counts as functional. Put shortly:
as §2

The test system of data set [17] is Rattus norvegicus. As to the kind of experiment: Dopaminergic activity, ability to lower serum prolactin levels after intraperitoneal administration of compound (4.165 mg/kg). It is filed as functional, organism-based. Put shortly:
as §2

The test system of data set [18] is Rattus norvegicus. Description: Dopaminergic activity, ability to lower serum prolactin levels after intraperitoneal administration of compound (8.33 mg/kg). It is filed as functional, organism-based. An outline of the steps:
as §2

The subject of data set [19] is Rattus norvegicus. As to the kind of experiment: Compound was tested for inhibiting prolactin release at the 8.33 mg/kg dose levels. It is filed as functional. Put shortly: as §2
In data set [20] the test system is Rattus norvegicus. As to the kind of experiment: Dopaminergic activity, ability to lower serum prolactin levels after intraperitoneal administration of compound (34.7 mg/kg). It is filed as functional, organism-based. An outline of the steps: as §2
The subject of data set [21] is Rattus norvegicus. As to the kind of experiment: Dopaminergic activity, ability to lower serum prolactin levels after intraperitoneal administration of compound (103.3 mg/kg). It counts as functional, organism-based. Put shortly: as §2
The subject of data set [22] is Rattus norvegicus. As to the kind of experiment: Compound was tested for inhibiting prolactin release at the 103.3 mg/kg dose levels. It is filed as functional. An outline of the steps:
as §2

The test system of data set [23] is Rattus norvegicus. As to the kind of experiment: Dopaminergic activity, ability to lower serum prolactin levels after intraperitoneal administration of compound (0.01 mg/kg) in rats. It is filed as functional, organism-based. An outline of the steps:
as §2

Data set [24] concerns Rattus norvegicus. Description: Compound was tested for the percent prolactin inhibiting activity at the 0.01 mg/kg dose levels. It counts as functional. An outline of the steps:
(§3)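 Adult male Wistar rats (250-300 g), individually caged, food and water ad libitum, pretreated ip with reserpine 2.5 mg/rat 18 h before dosing to keep prolactin high. Single ip dose in distilled water (1 mL per kg); controls received isotonic saline. Serum prolactin measured by radioimmunoassay in duplicate, 100 μL serum, as ng rat prolactin RP3/mL; % inhibition versus saline controls.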

Data set [25] deals with Rattus norvegicus. As to the kind of experiment: Dopaminergic activity, ability to lower serum prolactin levels after intraperitoneal administration of compound (0.1 mg/kg) in rats. It counts as functional, organism-based. An outline of the steps:
as §2

Data set [26] deals with Rattus norvegicus. Description: Compound was tested for the percent prolactin inhibiting activity at the 0.1 mg/kg dose levels. It is filed as functional. Put shortly: as §3
Data set [27] concerns Rattus norvegicus. Description: Dopaminergic activity, ability to lower serum prolactin levels after intraperitoneal administration of compound (0.001 mg/kg) in rats. It counts as functional, organism-based. An outline of the steps:
as §2

Data set [28] concerns Rattus norvegicus. Description: Compound was tested for the percent prolactin inhibiting activity at the 0.001 mg/kg dose levels. It counts as functional. An outline of the steps: as §3
In data set [29] the test system is Rattus norvegicus. Description: Dopaminergic activity, ability to lower serum prolactin levels after intraperitoneal administration of compound (11.2 mg/kg) in rats. It counts as functional, organism-based. Put shortly:
as §2

Take `CCCN1CCC[C@@H]2c3cccnc3CC[C@H]21`: the Level in [1] was 4.6 ng/mL; in data set [4] it was 8.8 ng/mL; in data set [6], 9.6 ng/mL; in data set [9] it was 12.1 ng/mL; in data set [10] it was 2.5 ng/mL. Besides, the inhibition in vivo (as a rule, the relative decrease from the control value, in per cent) at 4.56 mg/kg is 70% in data set [2], 85% in [3] and 41.8% in data set [7]. Further, the median lethal dose (LD50) (commonly the dose expected to kill half of the subjects tested) in data set [5] came to 183 mg/kg. Besides, the inhibition in vivo at 0.0456 mg/kg in data set [8] is 27.5%. The compound also showed an inhibition in vivo at 0.456 mg/kg in data set [11] of 47.3%.
In the case of `CN1CCC[C@H]2c3cccnc3CC[C@H]21`, the LD50 in [5] was 200 mg/kg. The compound further yielded an inhibition in vivo at 50 mg/kg in data set [12] of 14.3%. This compound yielded a Level in data set [13] of 14.3 ng/mL.
With `CCN1CCC[C@@H]2c3cccn4cc(C)c(c34)C[C@H]21`, the Level turned out to be 10.9 ng/mL in data set [14], 4.7 ng/mL in [17] and 3.3 ng/mL in data set [18]. 4.165 mg/kg produced 71.3% inhibition in vivo in [15]. For the same compound, in [16], 0.833 mg/kg produced 34.7% inhibition in vivo. The compound further registered an LD50 in data set [5] of 228 mg/kg. The inhibition in vivo at 8.33 mg/kg in [19] was 80.2%.
`CCCN1CCC[C@H]2c3cccnc3CC[C@H]21` displayed a Level in data set [20] of 19.3 ng/mL. The compound further displayed a median lethal dose (LD50) in data set [5] of 139 mg/kg.
In turn, `CCCN1CCC[C@@H]2c3cccn4cc(C)c(c34)C[C@H]21` gave a Level in data set [21] of 10.2 ng/mL. The inhibition in vivo at 103.3 mg/kg in [22] is 38.9%. Further, in data set [5], the LD50 is 413 mg/kg.
For `CC(C)C[C@H]1C(=O)N2CCC[C@H]2[C@]2(O)O[C@](NC(=O)[C@@H]3C=C4c5cccc6[nH]c(Br)c(c56)C[C@H]4N(C)C3)(C(C)C)C(=O)N12` [BROMOCRIPTINE], the Level came to 6.6 ng/mL in data set [23], 1.6 ng/mL in [25] and 12.7 ng/mL in [27]. This compound came in with an inhibition in vivo at 0.01 mg/kg in [24] of 60.4%. The compound further came in with an inhibition in vivo at 0.1 mg/kg in data set [26] of 90.4%. This compound came in with an inhibition in vivo at 0.001 mg/kg in data set [28] of 23.9%.
In turn, `Cc1cn2cccc3c2c1C[C@@H]1[C@@H]3CCCN1C` had a median lethal dose (LD50) in data set [5] of 45 mg/kg. Also, the Level in data set [29] is 18.9 ng/mL.
